# From ChEMBL document CHEMBL3400073, “Design, synthesis and biological evaluation of new hybrid anticonvulsants derived from N-benzyl-2-(2,5-dioxopyrrolidin-1-yl)propanamide and 2-(2,5-dioxopyrrolidin-1-yl)butanamide derivatives” (Bioorg Med Chem, 2015)
# Active and inactive are the calls of the source. The rule behind the calls is not given here.
# Assays:
# Mus musculus [1] = experiment: Neurological toxicity in Albino Swiss CD1 mouse at 100 mg/kg, ip after 0.5 hrs by rotarod test; assay type: organism-based; set-up: dose 100 mg/kg, route intraperitoneal; conditions: in vivo
# Summary of the method: (§1)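 Mice were trained on a 2 cm rod for 3 min, with unlimited trials, at least 24 h before testing. Each was then dosed ip at 100 mg/kg and tested at 10 rpm 0.5 h or 2 h later, in groups of 4. Failure to stay on the rod for at least 1 min indicated neurotoxicity.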
# Mus musculus [2] = experiment: Anticonvulsant activity in Albino Swiss CD1 mouse at 100 mg/kg, ip after 2 hrs by subcutaneous pentylenetetrazole test; assay type: functional, organism-based; set-up: dose 100 mg/kg
# Summary of the method: (§2)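 Male CD-1 mice, 16–26 g, in groups of 4, each mouse used once, were given 100 mg/kg ip (0.1 mL/10 g, methylcellulose vehicle). MES used 25 mA, 500 V, 50 Hz delivered by ear electrodes for 0.2 s, and absence of hindlimb tonic extension counted as protection. In scPTZ, mice without clonic convulsions over 30 min of observation counted as protected. Both tests were run 0.5 h or 2 h after dosing.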
# Mus musculus [3] = experiment: Anticonvulsant activity in Albino Swiss CD1 mouse at 100 mg/kg, ip after 0.5 hrs by subcutaneous pentylenetetrazole test; assay type: functional, organism-based; set-up: dose 100 mg/kg; summary of the method: as §2
# Mus musculus [4] = experiment: Anticonvulsant activity in Albino Swiss CD1 mouse at 100 mg/kg, ip after 0.5 hrs by maximal electroshock test; assay type: functional, organism-based; set-up: dose 100 mg/kg; summary of the method: as §2
# Mus musculus [5] = experiment: Anticonvulsant activity in Albino Swiss CD1 mouse at 100 mg/kg, ip after 2 hrs by maximal electroshock test; assay type: functional, organism-based; set-up: dose 100 mg/kg; summary of the method: as §2
# Mus musculus [6] = experiment: Neurological toxicity in Albino Swiss CD1 mouse at 100 mg/kg, ip after 2 hrs by rotarod test; assay type: organism-based; set-up: dose 100 mg/kg, route intraperitoneal; conditions: in vivo; summary of the method: as §1
# [7] = Neurological toxicity in intraperitoneally dosed Albino Swiss CD1 mouse by rotarod test; assay type: organism-based; conditions: in vivo, ip
# Summary of the method: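 Mice trained on the rotarod were given various ip doses, four groups in all, and tested at 10 rpm. Failure to stay on the rod for at least 1 min indicated neurotoxicity.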
# Mus musculus [8] = experiment: Protective index, ratio of neurotoxic TD50 in Albino Swiss CD1 mouse by rotarod test to anticonvulsant ED50 in Albino Swiss CD1 mouse by subcutaneous pentylenetetrazole test
# Summary of the method: (§3)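 The protective index is the rotarod TD50 divided by the MES or scPTZ ED50. Each value came from ip dosing in male CD-1 mice with probit analysis, and the reference drugs were tested under the same conditions.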
# Mus musculus [9] = experiment: Anticonvulsant activity in intraperitoneally dosed Albino Swiss CD1 mouse after 0.5 hrs by subcutaneous pentylenetetrazole test; assay type: functional
# Summary of the method: (§4)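 Male CD-1 mice were dosed ip (0.1 mL/10 g, methylcellulose vehicle), at least four dose groups of 6 mice each. Protection in MES meant no hindlimb tonic extension after a 25 mA, 50 Hz, 0.2 s ear-electrode shock. Protection in scPTZ meant no clonus over 30 min.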
# Mus musculus [10] = experiment: Anticonvulsant activity in intraperitoneally dosed Albino Swiss CD1 mouse by subcutaneous pentylenetetrazole test; assay type: functional; summary of the method: as §4
# Mus musculus [11] = experiment: Anticonvulsant activity in intraperitoneally dosed Albino Swiss CD1 mouse by maximal electroshock test; assay type: functional; conditions: Albino Swiss CD1, ip; summary of the method: as §4
# Mus musculus [12] = experiment: Anticonvulsant activity in intraperitoneally dosed Albino Swiss CD1 mouse assessed as time to peak effect by maximal electroshock test; assay type: functional
# Mus musculus [13] = organism: Mus musculus; experiment: Protective index, ratio of neurotoxic TD50 in Albino Swiss CD1 mouse by rotarod test to anticonvulsant ED50 in Albino Swiss CD1 mouse by maximal electroshock test; summary of the method: as §3
# Mus musculus [14] = experiment: Anticonvulsant activity in intraperitoneally dosed Albino Swiss CD1 mouse after 0.5 hrs by maximal electroshock test; assay type: functional; summary of the method: as §4
# Mus musculus [15] = experiment: Anticonvulsant activity in intraperitoneally dosed Albino Swiss CD1 mouse assessed as time to peak effect after 2 hrs by subcutaneous pentylenetetrazole test; assay type: functional
SMILES,Activity (Mus musculus [1]),Activity (Mus musculus [2]),Activity (Mus musculus [3]),Activity (Mus musculus [4]),Activity (Mus musculus [5]),Activity (Mus musculus [6]),TD50 [7] [mg/kg],Ratio TD50/ED50 (Mus musculus [8]),MED50 (Mus musculus [9]) [mg/kg],ED50 (Mus musculus [10]) [mg/kg],ED50 (Mus musculus [11]) [mg/kg],Time (Mus musculus [12]) [h],Ratio TD50/ED50 (Mus musculus [13]),MED50 (Mus musculus [14]) [mg/kg],Time (Mus musculus [15]) [h]
CCC(C(=O)NCC1CCCCC1)N1C(=O)CCC1=O (racemic),Non-toxic,inactive,inactive,inactive,inactive,Non-toxic,,,,,,,,,
CCC(C(=O)NCc1ccc(C(F)(F)F)cc1)N1C(=O)CCC1=O (racemic),Non-toxic,inactive,,,inactive,Non-toxic,112,1.4,100,80.4,69.4,0.5,1.62,100,0.5
CC(C(=O)NCc1ccc(F)cc1)N1C(=O)CCC1=O (racemic),Non-toxic,inactive,inactive,inactive,inactive,Non-toxic,,,,,,,,,
CC(C(=O)NCc1cccc(F)c1)N1C(=O)CCC1=O (racemic),Non-toxic,inactive,inactive,,inactive,Non-toxic,> 500,,,,77.4,0.5,>6.46,100,0.5
COC[C@@H](NC(C)=O)C(=O)NCc1ccccc1 [LACOSAMIDE],,,,,,,,,,> 500,9.24,0.5,,,0.5
CC(C(=O)NCc1ccccc1Cl)N1C(=O)CCC1=O (racemic),Non-toxic,inactive,inactive,,inactive,Non-toxic,340,,,,74.5,0.5,4.57,100,0.5
CC1CC(=O)N(C(C)C(=O)NCc2ccc(Cl)cc2)C1=O (racemic),Non-toxic,inactive,inactive,inactive,inactive,Non-toxic,,,,,,,,,
CC1CC(=O)N(C(C)C(=O)NCC2CCCCC2)C1=O (racemic),Non-toxic,inactive,inactive,inactive,inactive,Non-toxic,,,,,,,,,
CC1CC(=O)N(C(C)C(=O)NCc2cccc(F)c2)C1=O (racemic),Non-toxic,inactive,inactive,,inactive,Non-toxic,297,,,,130,0.5,2.29,100,0.5
CC1CC(=O)N(C(C)C(=O)NCc2ccccc2)C1=O (racemic),Non-toxic,inactive,,,inactive,Non-toxic,355,4.54,100,78.3,106,0.5,3.34,100,0.5
CCC(C(=O)NCc1ccccc1)N1C(=O)CCC1=O (racemic),Non-toxic,inactive,,,inactive,Non-toxic,312,3.46,100,90.3,73.3,0.5,4.26,100,0.5
CC(C(=O)NCc1ccccc1C(F)(F)F)N1C(=O)CCC1=O (racemic),Non-toxic,inactive,inactive,inactive,inactive,Non-toxic,,,,,,,,,
CC1CC(=O)N(C(C)C(=O)NCc2cccc(Cl)c2)C1=O (racemic),Non-toxic,inactive,inactive,,inactive,Non-toxic,247,,,,90.3,0.5,2.73,100,0.5
CC1CC(=O)N(C(C)C(=O)NCc2ccccc2C(F)(F)F)C1=O (racemic),Non-toxic,inactive,inactive,inactive,inactive,Non-toxic,,,,,,,,,
CCCC(CCC)C(=O)O [VALPROIC ACID],,,,,,,,,,,,0.5,,,0.5
CC(C(=O)NCc1cccc(C(F)(F)F)c1)N1C(=O)CCC1=O (racemic),Non-toxic,inactive,inactive,,inactive,Non-toxic,332,,,,92.4,0.5,3.59,100,0.5
NC(=O)N1c2ccccc2C=Cc2ccccc21 [CARBAMAZEPINE],,,,,,,49.3,,,> 100,14.2,0.5,3.47,,0.5
CCC1(C)CC(=O)NC1=O (centres undefined) [ETHOSUXIMIDE],,,,,,,,,,,> 500,0.25,,,0.25
CC1CC(=O)N(C(C)C(=O)NCc2ccccc2F)C1=O (racemic),Non-toxic,inactive,inactive,,inactive,Non-toxic,239,,,,80.5,0.5,2.97,100,0.5
CC1CC(=O)N(C(C)C(=O)NCc2ccc(F)cc2)C1=O (racemic),Non-toxic,inactive,inactive,inactive,inactive,Non-toxic,,,,,,,,,
CC(C(=O)NCc1cccc(Cl)c1)N1C(=O)CCC1=O (racemic),Non-toxic,inactive,inactive,,inactive,Non-toxic,347,,,,82,0.5,4.23,100,0.5
CC1CC(=O)N(C(C)C(=O)NCc2cccc(C(F)(F)F)c2)C1=O (racemic),Non-toxic,inactive,inactive,inactive,inactive,Non-toxic,,,,,,,,,
CC1CC(=O)N(C(C)C(=O)NCc2ccccc2Cl)C1=O (racemic),Non-toxic,inactive,inactive,,inactive,Non-toxic,275,,,,85.8,0.5,3.2,100,0.5
CC(C(=O)NCc1ccccc1)N1C(=O)CCC1=O (racemic),Non-toxic,inactive,,,inactive,Non-toxic,,,100,,,0.5,,100,0.5
CC(C(=O)NCC1CCCCC1)N1C(=O)CCC1=O (centres undefined),Non-toxic,inactive,inactive,inactive,inactive,Non-toxic,,,,,,,,,
